The EternaBench riboswitch data

Test system: MS2 coat protein
Experiment: apparent Kd, MS2 coat protein; higher = weaker binding; RNA-MaP array; FMN 200 µM where present
In short: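 Green signal from SNAP-549-labelled MS2 coat protein was normalised to red-channel RNA signal and to the median Fmax of control clusters. The protein was titrated from 0.7 or 1.5 nM, doubling to 3 µM, without and then with constant ligand, over designs transcribed by stalled E. coli RNA polymerase on Illumina sequencing-chip clusters, in 100 mM Tris-HCl pH 7.5, 80 mM KCl, 4 mM MgCl2, BSA, DTT, yeast tRNA and Tween-20. The apparent Kd is the median of filtered per-cluster binding-curve fits.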

[1] = designed as: OFF switch for flavin mononucleotide, no ligand
[2] = ligand present: flavin mononucleotide, designed as: OFF switch for flavin mononucleotide
[3] = designed as: ON switch for flavin mononucleotide, no ligand
[4] = ligand present: flavin mononucleotide, designed as: ON switch for flavin mononucleotide

Row | Sequence | apparent Kd [1] | apparent Kd [2] | apparent Kd [3] | apparent Kd [4]
1 | CUGUGACGGUGCGCAAGUGGACGGAGAAGGGUCACAUGAGGAUCACCCAUGUGGGCCUGCUAUUGACAGGAUAUCCGUUCGUAC | 5.94 nM | 6.46 nM | – | –
2 | GUGCACACUCGAGGAUAUCGGAGAGUUCUCCUUCGAGAAGGCGAUUCGUGCCGUGUUAUUCUGGACAUGAGGAUCACCCAUGUG | – | – | 84.2 nM | 32.4 nM
3 | GUACCUUAUGAGAAGGCGAUCAUUAAACAUGAUCGAGGAUAUCAUGUAAACAUGAGGAUCACCCAUGUAUGGGUAUUAUGGUAC | – | – | 66.7 nM | 19.3 nM
4 | UUUUAGCGAGGAUAUACAUUUUUUUUAUUAUCCUCAUUAUUACAUGAGGAUCACCCAUGUAGAAGGCGCAUUUU | 41 nM | 139 nM | – | –
5 | AAUGAGUUUCUCACACUGUUCACAUGAGGAUCACCCAUGUACAGAAGGUAGAGACUUCCGGUCGCUAAGGAUAUGUAGAGGGUC | 5.05 nM | 6.01 nM | – | –
6 | GGAUCCAACACAGGAUAUGCUGGACCUUGUCCAGCAGAAGGGUGAAGAACAUGAGGAUCACCCAUGUGGAUCCAUAUAUUUAAU | – | – | 240 nM | 14.6 nM
7 | UUACUCAUGUAAGGAUAUGCAGCCGAAACGGCUGCAGAAGGUACUAAAAUACAUGAGGAUCACCCAUGUCUUUUUAUUUUAGAC | – | – | 197 nM | 129 nM
8 | ACAUACAUUCGAGGAUAUCGGUGAUUUAUUUUACGAGAAGGCGAUUUAAGAUUUAUUAUUUUAGACAUGAGGAUCACCCAUGUA | – | – | 27.7 nM | 24.5 nM
9 | GGAGCUCACAUUAACAUGAGGAUCACCCAUGUCUCUUGACAUGAGGAUAUGGAUCCUAAUUGGAUCCAGAAGGCAUGGAGCUCC | – | – | 1650 nM | 108 nM
10 | GCGUUUACGGUUGACACUUAGCGAGAGGAUAUGGAAAACAAGACAUGAGGAUCACCCAUGUACUAUCAGAAGGCUCGAGUACGC | – | – | 8.65 nM | 5.29 nM
11 | GCUCGGAGAGGAUAUACAUGAGGAUCACCCAUGUAGGUAAGCAGCGAUGGCAGUCCAUGUAGAAGGUUCAGGUG | 43.4 nM | 49.7 nM | – | –
12 | GCCAGUUAUGUAGGAUAUGCGAAGCGAGCCUGAGCAGAAGGACAUGAGGAUCACCCAUGUAUUGCGGUUUGAGUACUGAUCGCU | 27.9 nM | 107 nM | – | –
13 | AUAAUGUGAGGAUAUCAGUAAGAAUGCUUCGGCAUUCUUACUGAGAAGGCACAUGAGGAUCACCCAUGUGAUUA | 201 nM | 964 nM | – | –
14 | CUCUUGGCAGGAUAUGCUCUUUUAGACAUGAGGAUCACCCAUGUGCUCAUUCCUUCUUUUGCAGAAGGGCCUUAAC | 73 nM | 54.7 nM | – | –
15 | GUGUAGAGAGGAUAUACAUGAGGAUCACCCAUGUGAAUAAGAUAGAAUAAGAUAAAGUGUAGAAGGCUUAGUGU | 33.5 nM | 25.9 nM | – | –
16 | CGCAAGUCAGGAUAUUCGACAGGUAAAUCAGUGGAUCAGAAGGAGAAGGGACAUGAGGAUCACCCAUGUAAGUA | 49.7 nM | 29.4 nM | – | –
17 | GCGCUUAUACAGAAGGCCAUAUACAUGAGGAUCACCCAUGUUACAUGGUGGAGGAUAUGUUAUUAAGUACAGGUAGAUGAGCGC | – | – | 5.98 nM | 5.38 nM
18 | GAAUGUCGGGUAGGAUAUGACGUGCCACGGAGGUCAGAAGGGCCACGACAUGAGGAUCACCCAUGUACUGUAUUCCUUUUUCAA | 22.9 nM | 60.4 nM | – | –

Row | Sequence | apparent Kd [1] | apparent Kd [2] | apparent Kd [3] | apparent Kd [4]
19 | GGAGUACAUGAGGAUCACCCAUGUUGGAACAAAGUAGGAUAUGUACAAUAUUAAAUAAAAACAGAAGGACUAAGAA | – | – | 47.4 nM | 30.8 nM
20 | CGCUAGUCAGGAUAUACGAACAUGUCAAAAGACGUGAAGGGACAUGAGGAUCACCCAUGUAGAAGGGACUAGCC | 32.8 nM | 115 nM | – | –
21 | CUAUUACGAGGAUAUGAUUUAAAUAACAUGAGGAUCACCCAUGUUUUUACGUUAUUAUGUUCAGAAGGCGUAUUGU | 26.5 nM | 19.4 nM | – | –
22 | AUACUCGUUGUGAGGAUAUCGUUUUCUUUACGGAUCGAGAAGGCACAUGAGGAUCACCCAUGUUUGACGUGAAU | 33.7 nM | 162 nM | – | –
23 | CCGCUAAUAGGAUAUACAUGAGGAUCACCCAUGUCACUCUUCAUUGGUGUCUCUUCAAGUAGAAGGGUUGCUCA | 28.5 nM | 28.1 nM | – | –
24 | ACGUAUCGUGUAGGAUAUGACACAGGAAACUGGUCAGAAGGACAUGAGGAUCACCCAUGUAGAGUAUGUUAGGAUGACGUAUGC | 43 nM | 261 nM | – | –
25 | GGACGACACAUCUACAUGAGGAUCACCCAUGUCGAAAGACAUGAGGAUAUGCAUCCUAAUUGGAUGCAGAAGGCAUGGUCGUCC | – | – | 1210 nM | 70.3 nM
26 | GUCAUGUCAGGAUAUGCUUAUGGUGGGUGCUCAGACAUGAUGCAGAAGGGACAUGAGGAUCACCCAUGUACUGU | 35.8 nM | 60.9 nM | – | –
27 | CGCUAAGAUGGGUUUAAUGGAGCAUAGGAUAUGCUUGUACAUGAGGAUCACCCAUGUUAUAUUGUGCAGAAGGGUGCAUUUGCG | – | – | 457 nM | 158 nM
28 | CCGACGUCAGGAUAUCUGAUGUCUAACUUCGGUUAGACAUCAGAGAAGGGACAUGAGGAUCACCCAUGUCGGAG | 29 nM | 52.8 nM | – | –
29 | UCGGCGCGAGGAUAUACGUUUGCUUUUUAGGGUCGUGGCGUACAUGAGGAUCACCCAUGUAGAAGGCGCGCCGC | 16.9 nM | 52.7 nM | – | –
30 | UGUUGUUCCGCAGGAUAUGUAUUGGAUUACAAUACAGAAGGGCGAUAACAUGAGGAUCACCCAUGUGUGGACAAUAAGGAAGAG | – | – | 708 nM | 67.1 nM
31 | UGAGGACAUGAGGAUCACCCAUGUAGGCCACAAUCAGGAUAUGCAUUAAGGUACCUAAGAGUAGAAGGGAUUCGAG | – | – | 82.1 nM | 75.6 nM
32 | CCAUGCAUAGCGAUAUGAUCGAGAGAUCAUGUCGCUAAAUUUAGAAGGACAUGAGGAUCACCCAUGUAGGAUAUGGGAGCAUGC | – | – | 58.4 nM | 17.8 nM
33 | UGAAAUCAUGUAGGAUAUGCAUGGCGAAGCUACGCAGAAGGACAUGAGGAUCACCCAUGUUAUAGCUACCCAGCUCGGUGGCAA | 39.6 nM | 117 nM | – | –
34 | GACGUCGGAAGUCGACGCCACUACAAGGAUAUGCACAUGAGGAUCACCCAUGUUACGAAAUCGUAGCAGAAGGUGUAGUCGUCU | – | – | 245 nM | 24 nM
35 | UGUGUGUGAGGAUAUACAUGAGGAUCACCCAUGUAGCGCGCGCGUAUUCGUGUGUGUUGUAGAAGGCGCGCGCG | 33 nM | 30.5 nM | – | –
36 | AAAAUCUAUAGAGGAUAUCCAUACACUGCAUACGGAGAAGGCUAACAAUCAUGAGGACAUGAGGAUCACCCAUGUUGUGACCAU | – | – | 19.9 nM | 13.6 nM
